Measured values taken from ChEMBL document CHEMBL3763066, “Potent μ-Opioid Receptor Agonists from Cyclic Peptides Tyr-c[D-Lys-Xxx-Tyr-Gly]: Synthesis, Biological, and Structural Evaluation” (J Med Chem, 2016).
Where a SMILES comes first, the peptide text is derived from it. Bridges are numbered along the chain shown (N, C = ends). [ ]: non-standard residue; d: D form. 2Abz = Nc1ccccc1C(=O)O; Dap = NC[C@H](N)C(=O)O

How the values were obtained:
[1] = molecular target: Delta-type opioid receptor (Rattus norvegicus, UniProt P33533); test: Displacement of [3H]DPDPE from rat cortical DOR after […] by liquid scintillation counting method
Chain of Delta-type opioid receptor (P33533 whole entry): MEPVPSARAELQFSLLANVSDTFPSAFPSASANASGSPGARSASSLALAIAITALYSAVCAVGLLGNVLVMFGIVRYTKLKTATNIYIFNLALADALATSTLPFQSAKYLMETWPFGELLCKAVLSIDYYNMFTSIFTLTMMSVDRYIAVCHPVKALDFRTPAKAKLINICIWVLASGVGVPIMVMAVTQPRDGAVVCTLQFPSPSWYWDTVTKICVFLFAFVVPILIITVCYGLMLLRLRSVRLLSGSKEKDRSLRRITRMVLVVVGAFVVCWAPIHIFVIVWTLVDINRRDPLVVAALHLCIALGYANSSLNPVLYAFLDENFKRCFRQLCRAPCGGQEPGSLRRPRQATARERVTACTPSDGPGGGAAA

[2] = molecular target: T1, Mu-type opioid receptor (Homo sapiens, UniProt P35372); assay type: cell-based, CHO
T1 sequence (P35372 whole entry): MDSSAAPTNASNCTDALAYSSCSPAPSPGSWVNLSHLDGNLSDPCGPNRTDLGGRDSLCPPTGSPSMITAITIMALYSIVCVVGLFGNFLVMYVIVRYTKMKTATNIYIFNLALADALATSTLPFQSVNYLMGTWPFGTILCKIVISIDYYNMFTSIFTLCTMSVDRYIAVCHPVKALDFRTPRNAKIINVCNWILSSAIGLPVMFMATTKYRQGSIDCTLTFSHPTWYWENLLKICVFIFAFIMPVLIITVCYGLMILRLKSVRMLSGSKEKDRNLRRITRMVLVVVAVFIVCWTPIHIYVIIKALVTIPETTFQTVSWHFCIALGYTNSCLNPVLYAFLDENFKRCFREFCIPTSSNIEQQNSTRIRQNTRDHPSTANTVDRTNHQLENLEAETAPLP

[3] = molecular target: Mu-type opioid receptor (Rattus norvegicus, UniProt P33535); test: Displacement of [3H]DAMGO from rat cortical MOR by liquid scintillation counting method
Chain of Mu-type opioid receptor (Rattus norvegicus, UniProt P33535) (P33535 whole entry): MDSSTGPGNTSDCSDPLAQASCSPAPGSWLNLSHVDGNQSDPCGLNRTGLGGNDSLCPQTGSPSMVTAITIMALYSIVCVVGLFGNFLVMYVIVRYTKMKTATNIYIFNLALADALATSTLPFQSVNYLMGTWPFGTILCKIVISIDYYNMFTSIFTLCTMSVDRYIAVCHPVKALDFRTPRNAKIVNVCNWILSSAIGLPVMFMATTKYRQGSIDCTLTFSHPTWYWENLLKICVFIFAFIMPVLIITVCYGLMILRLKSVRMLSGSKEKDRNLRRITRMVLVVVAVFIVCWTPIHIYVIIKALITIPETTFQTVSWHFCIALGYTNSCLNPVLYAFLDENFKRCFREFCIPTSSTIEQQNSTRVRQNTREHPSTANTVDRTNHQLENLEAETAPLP

[4] = molecular target: Kappa-type opioid receptor (Cavia porcellus, UniProt P41144); test: Displacement of [3H]U69,593 from guinea pig KOR after 2 hrs by liquid scintillation counting method
Chain of Kappa-type opioid receptor (P41144 whole entry): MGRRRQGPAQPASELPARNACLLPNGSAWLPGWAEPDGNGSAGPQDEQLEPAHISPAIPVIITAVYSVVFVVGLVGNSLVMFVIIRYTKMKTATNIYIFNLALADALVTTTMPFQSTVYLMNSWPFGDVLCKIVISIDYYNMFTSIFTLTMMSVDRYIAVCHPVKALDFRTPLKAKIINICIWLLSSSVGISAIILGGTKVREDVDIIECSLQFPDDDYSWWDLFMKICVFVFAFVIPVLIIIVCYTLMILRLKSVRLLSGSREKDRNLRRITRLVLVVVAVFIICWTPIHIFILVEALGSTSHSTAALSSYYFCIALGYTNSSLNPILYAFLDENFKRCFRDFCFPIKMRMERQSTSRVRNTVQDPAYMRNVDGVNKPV

[5] = Selectivity ratio of Ki for guinea pig KOR to Ki for rat cortical MOR
Method in brief: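 KOR: guinea pig cortex and cerebellum membranes in 50 mM Tris pH 7.4, 10 mM MgCl2, 200 μM PMSF, with 2 nM [3H]U69,593, 2 h at 25 °C; U50,488 defined nonspecific binding. […] Both used GF/B filtration and scintillation counting. The ratio is Ki(KOR)/Ki(MOR).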

[6] = species on record: Rattus norvegicus; test: Selectivity ratio of Ki for rat cortical DOR to Ki for rat cortical MOR
[7] = molecular target: T1, Mu-type opioid receptor; test: Potency index, ratio of morphine EC50 to compound EC50 for human MOR
Method in brief: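 CHO cells expressing human MOR were seeded 1 day before the assay. Cells were loaded with membrane-potential blue dye in HBSS/20 mM HEPES pH 7.4 for 45 min at 37 °C, then compound was added. Fluorescence (ex 530, em 550–565 nm) was read every 3 s for 60 s, taking maximum minus minimum response. The index is morphine EC50 divided by compound EC50.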

## N[C@@H](Cc1ccc(O)cc1)C(=O)N[C@@H]1CCCCNC(=O)CNC(=O)[C@H](Cc2ccc(O)cc2)NC(=O)[C@H](Cc2cccnc2)NC1=O
[1]
  Ki: 1.28 µM
[2]
  IC50: 0.0111 µM
[3]
  Ki: 0.00195 µM
[4]
  Ki: 5.33 µM
[5]
  Ratio Ki: 1320
[6]
  Ratio Ki: 658

## NC(=O)NCCC[C@@H]1NC(=O)[C@H](NC(=O)[C@@H](N)Cc2ccc(O)cc2)CCCCNC(=O)CNC(=O)[C@H](Cc2ccc(O)cc2)NC1=O
[1]
  Ki: 3.32 µM
[2]
  IC50: 0.0669 µM
[3]
  Ki: 0.00904 µM
[4]
  Ki: 8.43 µM
[5]
  Ratio Ki: 760
[6]
  Ratio Ki: 367

## Nc1ccccc1C(=O)NC[C@@H]1NC(=O)[C@H](NC(=O)[C@@H](N)Cc2ccc(O)cc2)CCCCNC(=O)CNC(=O)[C@H](Cc2ccc(O)cc2)NC1=O (H-Y[dK][Dap](2Abz)YG; lactam 2-C)
[4]
  Ki: 3.23 µM
[5]
  Ratio Ki: 231
[6]
  Ratio Ki: 62

## N=C(N)NCCC[C@@H]1NC(=O)[C@H](NC(=O)[C@@H](N)Cc2ccc(O)cc2)CCCCNC(=O)CNC(=O)[C@H](Cc2ccc(O)cc2)NC1=O
[1]
  Ki: > 10 µM
[2]
  IC50: 0.131 µM
[3]
  Ki: 0.0174 µM
[4]
  Ki: 8.53 µM
[5]
  Ratio Ki: 406
[6]
  Ratio Ki: > 805

## N[C@@H](Cc1ccc(O)cc1)C(=O)N[C@@H]1CCCCNC(=O)CNC(=O)[C@H](Cc2ccc(O)cc2)NC(=O)[C@H](Cc2ccc(O)cc2)NC1=O
[1]
  Ki: 0.171 µM
[2]
  IC50: 0.0704 µM
[3]
  Ki: 0.114 µM
[4]
  Ki: > 10 µM
[5]
  Ratio Ki: > 324
[6]
  Ratio Ki: 1.5

## N[C@@H](Cc1ccc(O)cc1)C(=O)N[C@@H]1CCCCNC(=O)CNC(=O)[C@H](Cc2ccc(O)cc2)NC(=O)[C@H](Cc2ccncc2)NC1=O
[1]
  Ki: 2.27 µM
[2]
  IC50: 0.032 µM
[3]
  Ki: 0.00921 µM
[4]
  Ki: > 10 µM
[5]
  Ratio Ki: 1100
[6]
  Ratio Ki: 247

## N[C@@H](Cc1ccc(O)cc1)C(=O)N[C@@H]1CCCCNC(=O)CNC(=O)[C@H](Cc2ccc(O)cc2)NC(=O)[C@H](Cc2c[nH]c3ccccc23)NC1=O
[1]
  Ki: 0.099 µM
[2]
  IC50: 0.024 µM
[3]
  Ki: 0.00199 µM
[4]
  Ki: 8.16 µM
[5]
  Ratio Ki: 2940
[6]
  Ratio Ki: 50

## N[C@@H](Cc1ccc(O)cc1)C(=O)N[C@@H]1CCCCNC(=O)CNC(=O)[C@H](Cc2ccc(O)cc2)NC(=O)[C@H](Cc2ccccc2)NC1=O
[1]
  Ki: 0.039 µM
[7]
  Ratio EC50: 3
[2]
  IC50: 0.0023 µM
[3]
  Ki: 0.00099 µM
[4]
  Ki: 4.45 µM
[5]
  Ratio Ki: 4520
[6]
  Ratio Ki: 39
